In ChEMBL document CHEMBL3407479, “Structure-activity relationship for the oxadiazole class of antibiotics” (J Med Chem, 2015):
≈ marks a conversion by molar mass, not a printed value. Values belong to the compound of their own block, whether it stands above or below them.

Experiments:
Staphylococcus aureus [1] = experiment: Antibacterial activity against methicillin-sensitive Staphylococcus aureus ATCC 29213 after 16 to 20 hrs by broth microdilution method; type: functional
[2] = Plasma protein binding in human at 10 uM after 6 hrs by equilibrium dialysis assay; type: ADME, cell-free
Staphylococcus aureus [3] = experiment: Antibacterial activity against mecA-positive, ciprofloxacin/gentamicin/oxacillin/penicillin/linezolid-resistant Staphylococcus aureus NRS119 after 16 to 20 hrs by broth microdilution method; type: functional
HepG2 = experiment: Cytotoxicity against human HepG2 cells assessed as cell viability after 16 hrs by XTT assay; type: cell-based; conditions: HepG2, 16 h
Procedure, shortened: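 HepG2 cells were run in triplicate in an XTT viability assay. IC50 was derived from the concentration–response data.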

[4] = tested on: Staphylococcus epidermidis; experiment: Antibacterial activity against Staphylococcus epidermidis ATCC 35547 after 16 to 20 hrs by broth microdilution method; type: functional
Enterococcus faecium [5] = experiment: Antibacterial activity against Enterococcus faecium NCTC 7171 after 16 to 20 hrs by broth microdilution method; type: functional
Staphylococcus aureus [6] = experiment: Antibacterial activity against mecA-positive, methicillin/oxacillin/tetracycline-resistant and vancomycin/linezolid susceptible Staphylococcus aureus COL after 16 to 20 hrs by broth microdilution method; type: functional
Streptococcus pyogenes = experiment: Antibacterial activity against Streptococcus pyogenes ATCC 49399 after 16 to 20 hrs by broth microdilution method; type: functional
[7] = tested on: Staphylococcus haemolyticus; experiment: Antibacterial activity against Staphylococcus haemolyticus ATCC 29970 after 16 to 20 hrs by broth microdilution method; type: functional
Staphylococcus aureus [8] = experiment: Antibacterial activity against vancomycin/methicillin-resistant Staphylococcus aureus VRS1 clinical isolate after 16 to 20 hrs by broth microdilution method; type: functional
Streptococcus oralis = experiment: Antibacterial activity against Streptococcus oralis ATCC 9811 after 16 to 20 hrs by broth microdilution method; type: functional
Bacillus licheniformis = experiment: Antibacterial activity against Bacillus licheniformis ATCC 12759 after 16 to 20 hrs by broth microdilution method; type: functional
Enterococcus faecium [9] = experiment: Antibacterial activity against vancomycin-resistant Enterococcus faecium 106 clinical isolate after 16 to 20 hrs by broth microdilution method
Enterococcus faecalis [10] = experiment: Antibacterial activity against vancomycin-resistant Enterococcus faecalis 99 clinical isolate after 16 to 20 hrs by broth microdilution method; type: functional
Bacillus cereus = experiment: Antibacterial activity against Bacillus cereus ATCC 13061 after 16 to 20 hrs by broth microdilution method; type: functional
Enterococcus faecium [11] = experiment: Antibacterial activity against vancomycin-susceptible Enterococcus faecium 119-39A clinical isolate after 16 to 20 hrs by broth microdilution method; type: functional
Enterococcus faecalis [12] = experiment: Antibacterial activity against Enterococcus faecalis ATCC 29212 after 16 to 20 hrs by broth microdilution method; type: functional
Enterococcus faecalis [13] = experiment: Antibacterial activity against vancomycin-susceptible Enterococcus faecalis 201 clinical isolate after 16 to 20 hrs by broth microdilution method; type: functional
Staphylococcus aureus [14] = experiment: Antibacterial activity against mecA-positive, methicillin/oxacillin/tetracycline-resistant and vancomycin/linezolid susceptible Staphylococcus aureus ATCC 27660 after 16 to 20 hrs by broth microdilution method; type: functional
Staphylococcus aureus [15] = experiment: Antibacterial activity against mecA-positive, ciprofloxacin/gentamicin/oxacillin/penicillin/linezolid-resistant Staphylococcus aureus NRS120 after 16 to 20 hrs by broth microdilution method; type: functional
Staphylococcus aureus [16] = experiment: Antibacterial activity against vancomycin/methicillin-resistant Staphylococcus aureus VRS2 clinical isolate after 16 to 20 hrs by broth microdilution method; type: functional

MIC (Staphylococcus aureus [1]): ≥ 128 µg/mL
SMILES: Fc1ccc(Oc2ccc(-c3noc(-c4n[nH]c5ccccc45)n3)cc2)cc1

MIC (Staphylococcus aureus [1]): ≥ 128 µg/mL
SMILES: COC(=O)c1ccc(-c2nc(-c3ccc(Oc4ccc(F)cc4)cc3)no2)cc1

MIC (Staphylococcus aureus [1]): 4 µg/mL (≈ 12.1 µM)
SMILES: Nc1ccc(-c2nc(-c3ccc(Oc4ccccc4)cc3)no2)cc1

MIC (Staphylococcus aureus [1]): ≥ 128 µg/mL
SMILES: Oc1ccc(-c2nc(-c3ccc(Oc4ccc(F)cc4)cc3)no2)cn1

The remaining lines, values behind:

SMILES: COc1cc(-c2nc(-c3ccc(Oc4ccc(C(F)(F)F)cc4)cc3)no2)ccc1O
MIC (Staphylococcus aureus [1]): ≥ 128 µg/mL

SMILES: FC(F)(F)c1ccc(Oc2ccc(-c3noc(-c4c[nH]cn4)n3)cc2)cc1
PPB [2]: 93.5%
MIC (Staphylococcus aureus [3]): 4 µg/mL (≈ 10.7 µM)
IC50 (HepG2): 31.5 µg/mL (≈ 84.6 µM)
MIC [4]: 32 µg/mL (≈ 86 µM)
MIC (Enterococcus faecium [5]): 8 µg/mL (≈ 21.5 µM)
MIC (Staphylococcus aureus [1]): 2 µg/mL (≈ 5.37 µM)
MIC (Staphylococcus aureus [6]): 32 µg/mL (≈ 86 µM)
MIC (Streptococcus pyogenes): 128 µg/mL (≈ 344 µM)
MIC [7]: 16 µg/mL (≈ 43 µM)
MIC (Staphylococcus aureus [8]): 1 µg/mL (≈ 2.69 µM)
MIC (Streptococcus oralis): > 128 µg/mL

SMILES: Oc1ccc(-c2nc(-c3ccc(Oc4ccc(C(F)(F)F)cc4)cc3)no2)cc1O
MIC (Staphylococcus aureus [1]): 2 µg/mL (≈ 4.83 µM)

SMILES: COc1ccc(-c2nc(-c3ccc(Oc4ccc(F)cc4)cc3)no2)cc1[N+](=O)[O-]
MIC (Staphylococcus aureus [1]): ≥ 128 µg/mL

SMILES: FC(F)(F)c1ccc(Oc2ccc(-c3noc(-c4n[nH]cc4I)n3)cc2)cc1
MIC (Staphylococcus aureus [1]): 2 µg/mL (≈ 4.01 µM)

SMILES: O=C1CC(c2nc(-c3ccc(Oc4ccc(C(F)(F)F)cc4)cc3)no2)NC(=O)N1 (stereo unspecified)
MIC (Staphylococcus aureus [1]): ≥ 128 µg/mL

SMILES: C#Cc1c[nH]nc1-c1nc(-c2ccc(Oc3ccc(C(F)(F)F)cc3)cc2)no1
PPB [2]: 96.4%
MIC (Bacillus licheniformis): > 128 µg/mL
MIC (Staphylococcus aureus [3]): 32 µg/mL (≈ 80.7 µM)
MIC (Enterococcus faecium [9]): > 128 µg/mL
IC50 (HepG2): 9.8 µg/mL (≈ 24.7 µM)
MIC (Enterococcus faecalis [10]): > 128 µg/mL
MIC [4]: > 128 µg/mL
MIC (Enterococcus faecium [5]): > 128 µg/mL
MIC (Staphylococcus aureus [1]): 0.25 µg/mL (≈ 0.631 µM)
MIC (Bacillus cereus): > 128 µg/mL
MIC (Enterococcus faecium [11]): > 128 µg/mL
MIC (Enterococcus faecalis [12]): > 128 µg/mL
MIC (Staphylococcus aureus [6]): > 128 µg/mL
MIC (Enterococcus faecalis [13]): > 128 µg/mL
MIC (Streptococcus pyogenes): > 128 µg/mL
MIC [7]: > 128 µg/mL
MIC (Staphylococcus aureus [14]): 0.5 µg/mL (≈ 1.26 µM)
MIC (Staphylococcus aureus [8]): 1 µg/mL (≈ 2.52 µM)
MIC (Staphylococcus aureus [15]): > 128 µg/mL
MIC (Streptococcus oralis): > 128 µg/mL
MIC (Staphylococcus aureus [16]): 0.5 µg/mL (≈ 1.26 µM)
